Source: PubChem (several laboratories)
An excerpt weighted towards active compounds, which were near 5% of everything screened.
Beta apoptosis – inhibitors of cytokine-induced beta cell apoptosis, primary screen, luminescence; INS-1E cytokine-induced death, ATP luminescence, 48 h; percent of positive-control rescue, neutral wells zero; AID 435005, 2010; protection from apoptosis, % (concentration not given with the values); hit rate 0.8% among 300,000;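 active = Every replicate reaches about 75%, or at least half do and their mean reaches it too, limit read from the data; inconclusive = At least half of replicates reach the limit but their mean does not; inactive = Under half of replicates reach the limit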;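 note: higher means more ATP so stronger rescue from cytokine killing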
UPR XBP1 act – activators of adaptive XBP1 UPR arm, primary screen, cell-based, CHO-XBP1 luciferase reporter, luminescence, uHTS. IRE1-XBP1 UPR activation; percent of tunicamycin response, DMSO as zero. activation, % at 20 µM. hit rate 0.33% among 330,000;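 active = versus positive control, 20 µM dose yields 30% or more activation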
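assay system = CHO-XBP1 luciferase reporter cells | amount = 1000 cells/well | buffer or medium = F12 plus 10% FBS | compound dosing = single point, 20 µM final compound, 1% DMSO | incubation = 16-18 h cell attachment at 37 °C, then 6 h compound exposure | detection = Steady-Glo luminescence read | controls = tunicamycin 10 µg/mL and vehicle-only wells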
CHOP UPR activ – activators of apoptotic CHOP UPR arm, primary screen, cell-based, CHO-CHOP luciferase reporter, luminescence, uHTS; UPR activation; percent of tunicamycin response over DMSO baseline; activation, % at 10 µM; hit rate 0.34% among 330,000;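 active = at 10 µM dose, activation of 40% or more, normalized to positive control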
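Evaluation: % reporter activation, DMSO baseline versus tunicamycin full activation; System: CHO-CHOP luciferase reporter cell line; Input: 500 cells/well; Incubation: 6 h compound treatment, 37 °C; Measured by: Steady-Glo luciferase luminescence; Dosing: one dose, 10 µM in 0.5% DMSO; Buffer or medium: F12 medium, 10% FBS; Benchmarks: positive tunicamycin 10 µg/mL, negative DMSO alone.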
Mdm2-MdmX inh – inhibitors of human Mdm2-MdmX association, primary screen, cell-based, luminescence, split luciferase, SaOS-2, uHTS; Protein Mdm4 (Homo sapiens) + E3 ubiquitin-protein ligase Mdm2 (Homo sapiens), …; SaOS-2 split-luciferase Mdm2/MdmX complementation; inhibition, % at 8 µM; hit rate 3% among 330,000; AID 485346, 2010;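 active = inhibition of at least 50% at 8 µM in the primary screen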
Target sequence (O15151 whole entry, looked up): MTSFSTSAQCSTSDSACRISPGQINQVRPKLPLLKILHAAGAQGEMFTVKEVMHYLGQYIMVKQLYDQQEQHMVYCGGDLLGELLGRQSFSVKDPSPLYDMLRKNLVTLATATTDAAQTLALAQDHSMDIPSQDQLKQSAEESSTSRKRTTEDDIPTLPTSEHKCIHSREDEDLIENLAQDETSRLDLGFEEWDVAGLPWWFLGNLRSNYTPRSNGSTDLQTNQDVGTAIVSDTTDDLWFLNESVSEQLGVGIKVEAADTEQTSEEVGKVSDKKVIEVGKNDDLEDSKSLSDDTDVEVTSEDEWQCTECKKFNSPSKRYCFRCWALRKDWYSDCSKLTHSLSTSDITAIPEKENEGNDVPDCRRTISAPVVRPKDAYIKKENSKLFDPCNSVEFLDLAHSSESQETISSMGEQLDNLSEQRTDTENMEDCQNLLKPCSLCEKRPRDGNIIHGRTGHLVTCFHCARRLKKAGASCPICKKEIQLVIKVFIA
Target sequence (Q00987 whole entry, looked up): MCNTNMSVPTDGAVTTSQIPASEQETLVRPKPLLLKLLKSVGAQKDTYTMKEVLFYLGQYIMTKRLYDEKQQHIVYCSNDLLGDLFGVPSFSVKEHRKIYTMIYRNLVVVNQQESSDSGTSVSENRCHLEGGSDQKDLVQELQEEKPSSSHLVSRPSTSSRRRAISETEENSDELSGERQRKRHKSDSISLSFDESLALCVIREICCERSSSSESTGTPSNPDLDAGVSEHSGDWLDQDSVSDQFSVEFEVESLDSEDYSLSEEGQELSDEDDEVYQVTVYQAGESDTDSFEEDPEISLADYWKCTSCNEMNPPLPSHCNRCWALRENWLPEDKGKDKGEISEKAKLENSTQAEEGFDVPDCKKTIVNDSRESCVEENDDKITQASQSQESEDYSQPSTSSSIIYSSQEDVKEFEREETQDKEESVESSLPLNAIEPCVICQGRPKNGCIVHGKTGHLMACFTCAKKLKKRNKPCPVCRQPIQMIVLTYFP
T cruzi inh – inhibitors of intracellular T. cruzi growth, primary screen, luminescence, NIH3T3 host cells | T. cruzi beta-gal in NIH3T3, 90 h | inhibition, % (concentration not given with the values) | hit rate 1.4% among 300,000;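 active = mean inhibition across valid replicates above about 55%, limit read from the data; inconclusive = mean below that limit but half or more replicates reach it; inactive = mean below it, under half of replicates reach it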;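 note: signal also drops with host cell toxicity which is not excluded here; higher percent means less beta-gal luminescence so fewer parasites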
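compound dosing = single 50 nL compound addition per well in DMSO | material = NIH/3T3 host cells with β-galactosidase reporter T. cruzi | input = 5,000 host fibroblasts per well | timing = ≥90 h infection period, 3 h prior cell attachment | read-out basis = percent inhibition of parasite-derived β-gal signal | detection = GalScreen β-gal luminescence, detergent lysis, 60 min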
CSC inhib – cancer stem cell viability inhibitors, primary screen, luminescence; cancer stem cell-like cells viability; AID 2717, 2010; inhibition, % at 7.5 µM; hit rate 1.1% among 300,000; in the data active = inhibition above about 75%; inconclusive = no clear call, values can overlap the other calls; tested in HMLE shEcad cells
A number is an active result; – = inactive; ? = inconclusive; · = not tested or not shown.

SMILES | Beta apoptosis | UPR XBP1 act | CHOP UPR activ | Mdm2-MdmX inh | T cruzi inh | CSC inhib
Cc1ccc(C(=O)Nc2ncccc2O)o1 | – | – | – | – | – | –
O=C(Nc1ccc2c(c1)OCO2)c1cc(C2CC2)on1 | – | – | – | – | – | 98.1
CC(=O)NC(=O)c1ccc(-c2ccc(Cl)cc2)o1 | – | – | – | – | – | –
Cc1ccc(NC(=O)/C=C/c2ccc([N+](=O)[O-])s2)cc1 | – | – | – | – | – | –
COC(CNC(=O)c1cccnc1)OC | – | – | – | – | – | –
O=C(Cc1ccc(-c2ccccc2)cc1)NCc1ccccc1 | · | – | – | – | – | ·
CCOc1ccc(NC(=O)c2ccc3[nH]c(=O)c(=O)[nH]c3c2)cc1 | – | – | – | – | – | –
C=C1c2ccccc2O[C@H](C(=O)OCC)[C@H]1OC | · | – | – | – | · | ·
CC[C@]12c3[nH]c4ccc(OC)cc4c3CCN1C(=O)C(CC(=O)NC/C=C(\C)CCC=C(C)C)C[C@@H]2C(=O)N1CCN(C(=O)C2CC2)CC1 (some centres undefined) | · | – | – | – | · | ·
CCN(CC)S(=O)(=O)c1cccc(C(=O)NCCCn2ccnc2)c1 | – | – | – | – | – | –
Nc1ccc(Sc2cc(Cl)nc(N)n2)cc1 | – | – | – | – | – | –
c1csc(-c2csc3nc(CN4CCOCC4)nc(NCc4ccc5c(c4)OCO5)c23)c1 | – | – | – | – | 57 | –
CC(O)CC(C(=O)NNc1ccccc1)C(=O)NNc1ccccc1 (centres undefined) | · | – | – | – | – | 92
O=Cc1cc(CCC(=O)O)ccc1O | – | – | – | – | – | –
Cc1ccc(NC(=O)/C=C/c2ccc([N+](=O)[O-])s2)c(C)c1 | 106 | · | · | · | – | 107
Cc1ccccc1Cn1cc(NC(=O)COc2ccccc2)cn1 | – | – | – | – | – | ·
c1ccc(Nc2nc(NCC3CCCO3)c3ccccc3n2)cc1 (centres undefined) | – | – | – | – | 93 | –
C=CCC(C(=O)OC)(C(=O)OC)c1ccc([N+](=O)[O-])cc1[N+](=O)[O-] | – | – | – | – | 59 | –
Cc1nn(Cc2ccc(C(=O)NN)cc2)c(C)c1Cl | – | – | – | – | – | –
COC(=O)[C@@H](Cc1ccccc1)N(Cc1ccccc1)S(=O)(=O)N(Cc1ccccc1)[C@H](Cc1ccccc1)C(=O)OC | 119 | – | – | – | · | –
O=C(CCN1CCN(C/C=C/c2ccccc2)CC1)Nc1ccccc1 | – | – | – | – | 56 | –
C/C(=N\NC(=O)c1ccccn1)c1ccc(Cl)cc1 | – | – | – | – | – | –
O=S(=O)(Nc1ccc(-c2nnc(SCc3ccc(Cl)cc3)o2)cc1)c1ccccc1 | – | – | – | – | – | 91.9
O=c1oc2cc(O)ccc2cc1-c1nc2c(s1)CCc1ccccc1-2 | – | · | · | · | · | 83.1
CNC(=O)/C(C#N)=C/c1cn(CC(=O)NCc2ccco2)c2ccccc12 | – | – | – | – | – | –
SMILES | Beta apoptosis | UPR XBP1 act | CHOP UPR activ | Mdm2-MdmX inh | T cruzi inh | CSC inhib
Cc1ccc(F)c([C@H]2[C@@H]3C=CCC[C@@]3(C)C(=O)N2Cc2ccccc2)c1 | – | – | – | – | – | –
CC1CCC(NC(=O)C2CCC(CNS(=O)(=O)c3ccccc3)CC2)CC1 (centres undefined) | – | – | – | – | – | –
O=C(/C=C/c1cccc(Cl)c1)Nc1ncccn1 | – | – | – | – | – | –
Cc1cc(Br)ccc1OCCOCCN1CCCC1 | · | – | – | – | – | –
CCOC(=O)N1CCN(S(=O)(=O)c2ccc(C(=O)N(CCN(CC)CC)c3nc4ccc(C)cc4s3)cc2)CC1 | – | – | – | – | – | –
O=c1[nH]c(-c2ccccn2)nc2sc(-c3ccccc3)cc12 | · | · | · | · | 55 | ·
Cc1ccc2c(CN3CCN(Cc4ccccc4)CC3)cc(=O)oc2c1C | – | – | – | – | 57.5 | –
COc1ccc(-n2cc(CN(C)C(C)c3ccncn3)c(-c3cccc(F)c3)n2)cc1 (centres undefined) | – | – | – | – | 66 | –
